Test results reported in ChEMBL document CHEMBL3414542, “Design and synthesis of celastrol derivatives as anticancer agents” (Eur J Med Chem, 2015).

Legend:
[1] = Octanol-water partition coefficient, log P of the compound by shake-flask method; format: physicochemical
How it was run: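 Shake-flask method: the solute was dissolved in octanol and water and its concentration in each phase was measured by HPLC. Log P is the logarithm of the octanol/aqueous concentration ratio.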

HepG2 [2] = test: Anticancer activity against human HepG2 cells assessed as cell survival after 48 hrs by MTT assay; format: functional, cell-based; settings: HepG2, 48 h
How it was run: (§1)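 MTT colorimetric assay. MTT was added (4 h, 37 °C), followed by DMSO, and absorbance was read at 570 nm. IC50 is the concentration giving 50% cell survival. Values are the mean ± SD of three independent experiments in triplicate.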

MGC-803 [3] = test: Anticancer activity against human MGC803 cells assessed as cell survival after 48 hrs by MTT assay; format: functional, cell-based; settings: MGC-803, 48 h; how it was run: as §1
[4] = target: Telomerase reverse transcriptase (Homo sapiens, UniProt O14746); test: Inhibition of telomerase in human MGC803 cell extracts after 24 hrs by TRAP-PCR-ELISA; set-up: species or system MGC-803
How it was run: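 MGC-803 cells were grown in DMEM with 10% FBS, streptomycin and penicillin at 37 °C, 5% CO2, and 5 × 10^4 cells were seeded and allowed to adhere. Cells were exposed to staurosporine and test agents (60 to 0.0821 […] series) for 24 h, then scraped, washed, lysed in RIPA buffer on ice for 30 min, and spun at 12,000 g for 20 min at 4 °C. Extract (2 µL) was run in a TRAP-PCR-ELISA with anti-DIG peroxidase detection and read at 490 nm. Values are mean ± SD.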

[5] = Anticancer activity against human SMMC7721 cells assessed as cell survival after 48 hrs by MTT assay; format: functional, cell-based; settings: SMMC-7721, 48 h; how it was run: as §1
[6] = Anticancer activity against human SGC7901 cells assessed as cell survival after 48 hrs by MTT assay; format: functional, cell-based; settings: SGC-7901, 48 h; how it was run: as §1
MGC-803 [7] = test: Ratio of celastrol IC50 to compound IC50 for human MGC803 cells assessed as cell survival after 48 hrs by MTT assay; format: functional
HepG2 [8] = test: Ratio of celastrol IC50 to compound IC50 for human HepG2 cells assessed as cell survival after 48 hrs by MTT assay; format: functional
SMMC-7721 [9] = test: Induction of apoptosis in human SMMC7721 cells assessed as necrotic cells at 0.5 uM after 48 hrs by annexin V/PI staining based flow cytometry (reference value: 0%); format: functional
SMMC-7721 [10] = test: Induction of apoptosis in human SMMC7721 cells assessed […] cells at 0.5 uM after 48 hrs by annexin V/PI staining based flow cytometry (reference value: 0.434%); format: functional; settings: SMMC-7721, 48 h, read-out: Activity
SMMC-7721 [11] = test: Induction of apoptosis in human SMMC7721 cells assessed as non-viable cells at 0.5 uM after 48 hrs by annexin V/PI staining based flow cytometry (reference value: 1.56%); format: functional
SMMC-7721 [12] = test: Induction of apoptosis in human SMMC7721 cells assessed as normal cells at 0.5 uM after 48 hrs by annexin V/PI staining based flow cytometry (reference value: 98%); format: functional

Sequence of Telomerase reverse transcriptase (O14746 whole entry): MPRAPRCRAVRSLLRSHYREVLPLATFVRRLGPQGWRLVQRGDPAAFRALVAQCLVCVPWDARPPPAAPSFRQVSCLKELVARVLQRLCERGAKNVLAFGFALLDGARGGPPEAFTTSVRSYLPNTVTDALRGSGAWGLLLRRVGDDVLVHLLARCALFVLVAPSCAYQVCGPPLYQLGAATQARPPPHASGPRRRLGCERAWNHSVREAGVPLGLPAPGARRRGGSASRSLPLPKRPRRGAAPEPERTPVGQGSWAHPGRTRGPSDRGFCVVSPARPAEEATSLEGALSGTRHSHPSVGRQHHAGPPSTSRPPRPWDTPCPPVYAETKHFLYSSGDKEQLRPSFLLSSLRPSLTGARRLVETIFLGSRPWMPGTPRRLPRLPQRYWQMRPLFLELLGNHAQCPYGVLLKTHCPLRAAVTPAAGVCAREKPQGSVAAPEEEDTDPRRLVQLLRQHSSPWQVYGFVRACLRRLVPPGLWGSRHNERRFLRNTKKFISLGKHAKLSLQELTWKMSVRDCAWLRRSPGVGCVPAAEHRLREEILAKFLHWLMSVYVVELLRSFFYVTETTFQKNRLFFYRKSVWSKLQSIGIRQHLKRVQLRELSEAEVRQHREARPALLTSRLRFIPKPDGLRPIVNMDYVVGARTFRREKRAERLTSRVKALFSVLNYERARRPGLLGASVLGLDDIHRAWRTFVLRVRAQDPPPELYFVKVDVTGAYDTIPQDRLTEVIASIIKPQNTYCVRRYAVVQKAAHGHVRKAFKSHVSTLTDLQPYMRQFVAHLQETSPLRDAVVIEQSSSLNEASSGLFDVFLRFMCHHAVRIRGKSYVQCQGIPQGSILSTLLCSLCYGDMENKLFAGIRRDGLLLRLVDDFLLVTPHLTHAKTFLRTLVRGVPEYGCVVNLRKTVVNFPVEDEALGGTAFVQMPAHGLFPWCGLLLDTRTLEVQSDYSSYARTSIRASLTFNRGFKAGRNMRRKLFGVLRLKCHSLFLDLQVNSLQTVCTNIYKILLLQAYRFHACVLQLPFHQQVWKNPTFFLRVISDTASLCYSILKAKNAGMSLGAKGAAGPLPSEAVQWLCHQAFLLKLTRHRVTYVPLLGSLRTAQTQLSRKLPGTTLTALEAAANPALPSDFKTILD

Structure (SMILES)	logP [1]	IC50 (HepG2 [2])	IC50 (MGC-803 [3])	IC50 [4]	IC50 [5]	IC50 [6]	Ratio IC50 (MGC-803 [7])	Ratio IC50 (HepG2 [8])	Activity (SMMC-7721 [9])	viability at 0.5 µM (SMMC-7721 [10])	Activity (SMMC-7721 [11])	Activity (SMMC-7721 [12])
CC1=C(O)C(=O)C=C2C1=CC=C1[C@@]2(C)CC[C@@]2(C)[C@@H]3C[C@](C)(C(=O)N(C)C)CC[C@]3(C)CC[C@]12C	4.2	11.2 µM	6.3 µM	21 µM	20 µM	10.5 µM	–	–	–	–	–	–
COc1cccc2c1C(=O)c1c(O)c3c(c(O)c1C2=O)C[C@@](O)(C(=O)CO)C[C@@H]3O[C@H]1C[C@H](N)[C@H](O)[C@H](C)O1 [DOXORUBICIN]	–	0.87 µM	1.19 µM	–	1.22 µM	1.45 µM	–	–	–	–	–	–
CCOC(=O)[C@]1(C)CC[C@]2(C)CC[C@]3(C)C4=CC=C5C(=CC(=O)C(O)=C5C)[C@]4(C)CC[C@@]3(C)[C@@H]2C1	4.98	15.2 µM	12 µM	18.6 µM	9.28 µM	11.5 µM	–	–	–	–	–	–
O=c1[nH]cc(F)c(=O)[nH]1 [FLUOROURACIL]	–	5.86 µM	3.58 µM	–	4.87 µM	6.12 µM	–	–	–	–	–	–
CNC(=O)[C@]1(C)CC[C@]2(C)CC[C@]3(C)C4=CC=C5C(=CC(=O)C(O)=C5C)[C@]4(C)CC[C@@]3(C)[C@@H]2C1	3.96	10.6 µM	24.1 µM	15.1 µM	7.62 µM	9.38 µM	–	–	–	–	–	–
CC1=C(O)C(=O)C=C2C1=CC=C1[C@@]2(C)CC[C@@]2(C)[C@@H]3C[C@](C)(C(=O)N4CCN(CCN(C)C)CC4)CC[C@]3(C)CC[C@]12C	3.95	5.21 µM	1 µM	1.41 µM	2.58 µM	1.33 µM	–	–	–	–	–	–
C/C(=C\C(=O)Nc1ccccc1C(=O)O)c1ccc2ccccc2c1	–	–	–	0.41 µM	–	–	–	–	–	–	–	–
CC1=C(O)C(=O)C=C2C1=CC=C1[C@@]2(C)CC[C@@]2(C)[C@@H]3C[C@](C)(C(=O)O)CC[C@]3(C)CC[C@]12C [CELASTROL]	4.38	4.01 µM	1.55 µM	0.78 µM	0.58 µM	0.15 µM	–	–	–	–	–	–
CC1=C(O)C(=O)C=C2C1=CC=C1[C@@]2(C)CC[C@@]2(C)[C@@H]3C[C@](C)(C(=O)N4CCN(CCO)CC4)CC[C@]3(C)CC[C@]12C	3.44	8.7 µM	10.3 µM	2.01 µM	1.84 µM	3.81 µM	–	–	–	–	–	–
CCCCNC(=O)[C@]1(C)CC[C@]2(C)CC[C@]3(C)C4=CC=C5C(=CC(=O)C(O)=C5C)[C@]4(C)CC[C@@]3(C)[C@@H]2C1	–	3.07 µM	3.55 µM	–	6.88 µM	4.9 µM	–	–	–	–	–	–
CC1=C(O)C(=O)C=C2C1=CC=C1[C@@]2(C)CC[C@@]2(C)[C@@H]3C[C@](C)(C(=O)N4CCN(CCN5CCOCC5)CC4)CC[C@]3(C)CC[C@]12C	3.5	16.4 µM	13.4 µM	15.2 µM	12.3 µM	8.1 µM	–	–	–	–	–	–
CC1=C(O)C(=O)C=C2C1=CC=C1[C@@]2(C)CC[C@@]2(C)[C@@H]3C[C@](C)(C(=O)NCC(C)O)CC[C@]3(C)CC[C@]12C (stereo partly specified)	3.49	0.28 µM	1.22 µM	0.34 µM	0.61 µM	0.1 µM	1.3	14.3	–	–	–	–
CC1=C(O)C(=O)C=C2C1=CC=C1[C@@]2(C)CC[C@@]2(C)[C@@H]3C[C@](C)(C(=O)NCCO)CC[C@]3(C)CC[C@]12C	3.44	0.61 µM	0.39 µM	0.11 µM	0.3 µM	0.16 µM	4	6.6	1.24%	13.2%	48%	37.6%
CC1=C(O)C(=O)C=C2C1=CC=C1[C@@]2(C)CC[C@@]2(C)[C@@H]3C[C@](C)(C(=O)N4CCOCC4)CC[C@]3(C)CC[C@]12C	3.8	22.7 µM	30.7 µM	8.01 µM	10.7 µM	8.74 µM	–	–	–	–	–	–
